According to ChEMBL document CHEMBL4396897, “Potent 5-Cyano-6-phenyl-pyrimidin-Based Derivatives Targeting DCN1-UBE2M Interaction” (J Med Chem, 2019):

Legend:
PC-9 = experiment: Induction of apoptosis in human PC9 cells assessed as early apoptotic cells at 5 uM after 48 hrs by Annexin V-FITC/propidium iodide staining based flow cytometry (reference value: 1.36%); type: functional
Outline: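 PC9 cells seeded in 6-well plates (1~2×10^6 cells/mL), incubated overnight, then exposed to 0, 2.5, 5 or 10µM compound for 48h. Harvested cells stained with Annexin-V-FITC/PI for 30 min and analysed by flow cytometry. Three individual experiments; means ± SD.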

NCI-H1975 = experiment: Induction of apoptosis in human NCI-NCI-H1975 cells after 48 hrs by Annexin V-FITC/propidium iodide staining based flow cytometry; type: functional, cell-based
MCF7 = experiment: Antiproliferative activity against human MCF7 after 72 hrs by MTT assay; type: functional, cell-based; details: MCF7, 72 h
Outline: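 MTT viability assay: cells seeded at 2~5×10^3 per well, exposed to serial dilutions of compound for 72h, then MTT (5 mg/mL in PBS) added for 4h at 37°C. Formazan dissolved in DMSO and read at 490nm. IC50 reported as mean ± SD of three independent experiments.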

C#CCSc1nc(Sc2nccs2)c(C#N)c(-c2ccc(C)cc2)n1
Activity (PC-9): 8.15% | Activity (NCI-H1975): Dose-dependent effect | IC50 (MCF7): 2200 nM
